By logD is commonly meant the decadic logarithm of the distribution of all forms, ionised or not, between an organic phase and buffer at a given pH. A higher logD goes with higher lipophilicity. By IC50 is commonly meant the concentration that inhibits the measured activity by half. The low end stands for greater potency in that assay, the high end for weaker potency in that assay. As a reminder, the inhibition in vivo is the change of the read-out against control, counted positive when it falls. For orientation: solubility means the concentration that dissolves in the medium under given conditions. Low values mean a poorly soluble substance, high ones a readily soluble substance.

Here are results for 25 molecules from ChEMBL document CHEMBL3792361, “Design and Synthesis of Benzimidazoles As Novel Corticotropin-Releasing Factor 1 Receptor Antagonists” (J Med Chem, 2016).

The nature of series [1]: Octanol-water partition co-efficient, log D of the compound at pH 7.4 by HPLC analysis. The class given is physicochemical.
A short description of series [2]: Cytotoxicity against human HepG2 cells assessed as rate of ATP content at 30 uM after 1 day by ATPLite-M assay relative to control. As to conditions: read-out: Activity. The series is classed as cell-based. A general note: ATP-based viability assays read luminescence as a measure of living cells.
For series [3], the target named is T1, Corticotropin-releasing factor receptor 1 (Homo sapiens, UniProt P34998).
T1 sequence (P34998 whole entry): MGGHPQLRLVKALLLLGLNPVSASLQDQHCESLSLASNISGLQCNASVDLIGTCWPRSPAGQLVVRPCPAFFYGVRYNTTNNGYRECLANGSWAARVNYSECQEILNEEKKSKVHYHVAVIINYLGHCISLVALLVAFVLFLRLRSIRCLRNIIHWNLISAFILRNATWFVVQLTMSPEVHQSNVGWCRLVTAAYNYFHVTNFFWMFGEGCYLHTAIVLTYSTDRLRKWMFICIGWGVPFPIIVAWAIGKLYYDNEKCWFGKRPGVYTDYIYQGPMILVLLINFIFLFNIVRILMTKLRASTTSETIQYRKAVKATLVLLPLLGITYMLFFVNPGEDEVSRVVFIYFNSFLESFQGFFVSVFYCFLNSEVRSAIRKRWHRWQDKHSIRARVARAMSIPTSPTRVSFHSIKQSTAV
Briefly: Displacement of [125I]-CRF from human CRF1 receptor expressed in CHO cellular membrane fraction after 1.5 hrs by liquid scintillation counting method. The series is classed as cell-based. (Displacement assays read how much labelled ligand stays bound in the presence of the test substance.)

Series [4] concerns Mus musculus. Briefly: Ex vivo inhibition of [125I]-CRF binding to CRF1 receptor in mouse frontal cortex at 20 mg/kg, po after 1 hr by gamma scintillation counting method. The series is classed as functional. The procedure, abridged:
(§1)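 Compound suspended in 0.5% methyl cellulose in water and dosed orally (10 mL/kg), 5 mice/group. Incubated with 100 pM ovine 125I-CRF at rt for 2 h, then GF/C filtration.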

In series [5] the test system is Mus musculus. Briefly: Ex vivo inhibition of [125I]-CRF binding to CRF1 receptor in mouse olfactory bulb at 20 mg/kg, po after 1 hr by gamma scintillation counting method. The class given is functional. The procedure, abridged: as §1
The subject of series [6] is Mus musculus. Briefly: Ex vivo inhibition of [125I]-CRF binding to CRF1 receptor in mouse pituitary gland at 20 mg/kg, po after 1 hr by gamma scintillation counting method. The class given is functional. An outline of the steps: as §1
For series [7], the system named is Mus musculus. Briefly: Ex vivo inhibition of [125I]-CRF binding to CRF1 receptor in mouse frontal cortex at 60 mg/kg, po after 1 hr by gamma scintillation counting method. The class given is functional. An outline of the steps: as §1
The target in series [8] is T2, Corticotropin-releasing factor receptor 2 (Homo sapiens) (UniProt Q13324).
T2 sequence (whole entry): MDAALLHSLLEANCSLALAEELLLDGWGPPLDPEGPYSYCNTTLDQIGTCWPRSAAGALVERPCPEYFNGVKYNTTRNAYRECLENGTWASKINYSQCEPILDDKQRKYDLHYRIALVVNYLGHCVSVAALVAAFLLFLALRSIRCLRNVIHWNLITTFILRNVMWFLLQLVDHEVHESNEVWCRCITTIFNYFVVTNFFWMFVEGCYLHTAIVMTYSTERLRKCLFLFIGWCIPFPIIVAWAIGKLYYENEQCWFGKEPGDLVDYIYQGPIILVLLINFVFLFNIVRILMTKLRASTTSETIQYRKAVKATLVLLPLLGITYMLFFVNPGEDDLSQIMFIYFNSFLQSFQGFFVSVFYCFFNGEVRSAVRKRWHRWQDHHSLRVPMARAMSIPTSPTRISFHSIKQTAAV
Briefly: Binding affinity to human CRF2alpha receptor up to 10 uM.

The target of series [9] is T2, Corticotropin-releasing factor receptor 2 (Homo sapiens). Briefly: Binding affinity to human CRF2beta receptor up to 10 uM.
Series [10] concerns Mus musculus. Briefly: Ex vivo inhibition of [125I]-CRF binding to CRF1 receptor in mouse pituitary gland at 60 mg/kg, po after 1 hr by gamma scintillation counting method. The series is classed as functional. An outline of the steps: as §1
The nature of series [11]: Solubility of the compound in pH 6.8 phosphate buffer with bile acid by HPLC analysis. The class given is physicochemical. An outline of the steps: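 DMSO stock of compound added to pH 6.8 phosphate buffer containing bile acid. After incubation, precipitate removed by filter-plate filtration; dissolved compound in filtrate quantified by HPLC.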
Series [12] relates to Mus musculus. Briefly: Suppression of stress-induced activation of hypothalamus-pituitary-adrenocortical axis in mouse assessed as reduction of plasma ATCH level at 60 mg/kg, po after 1 hr by immunoradiometric assay. The series is classed as functional, organism-based. An outline of the steps: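 Mice dosed orally with compound suspended in 0.5% methyl cellulose (10 mL/kg) 1 h before test. PBS given icv (5 µL/mouse); blood taken by decapitation 0.5 h later. Plasma separated by centrifugation at 4°C; ACTH measured by immunoradiometric assay. Mean ± SEM, n = 10, Dunnett's test vs vehicle.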

Series [13] has as its system Mus musculus. Briefly: Ex vivo inhibition of [125I]-CRF binding to CRF1 receptor in mouse olfactory bulb at 60 mg/kg, po after 1 hr by gamma scintillation counting method. The class given is functional. An outline of the steps:
as §1

Values after ≈ are worked out from the molar mass of the structure shown. Active and inactive are the calls of the source. No cut-off for these calls is given here. Where only a bound is given, the exact number is not on record here.

As to `CCCN(CCC)c1cccc2nc(Nc3c(C)cc(C)cc3C)n(C)c12`, the pH-dependent lipophilicity (logD) in [1] stood at 5.23. In addition, the viability at 24 h, 30 µM in [2] is 89%. In series [3], this molecule showed a half-maximal inhibitory concentration (IC50) of 0.015 µM.

With `CCCN(CCC)c1cccc2nc(Nc3c(C)cc(C)cc3C)[nH]c12`, the viability at 24 h, 30 µM in series [2] was 41%. The molecule also showed a half-maximal inhibitory concentration (IC50) in [3] of 2.5 µM.

As for `CCN(CC)c1ccc(OC)c2nc(Nc3c(C)cc(Cl)cc3OC)n(C)c12`, the viability at 24 h, 30 µM in series [2] came to 5%. In addition, in [3], the concentration for half-maximal inhibition (IC50) stood at 0.013 µM.

`CCCN(CCC)c1cccc2nc(Nc3c(C)cc(Cl)cc3C(C)C)n(C)c12` returned a log distribution coefficient (logD) in [1] of 5.96. For the same molecule, in series [2], the viability at 24 h, 30 µM was determined as 28%. Also, the concentration for half-maximal inhibition (IC50) in [3] came to 0.022 µM.

With `CCCN(CCC)c1cccc2nc(Nc3c(C)cc(Br)cc3OC)n(C)c12`, the log distribution coefficient (logD) in series [1] worked out at 5.39. Further, the viability at 24 h, 30 µM in [2] was 82%. In series [3], this molecule showed an IC50 of 0.012 µM.

On to `CCCN(CCC)c1cccc2nc(Nc3c(C)cc(Cl)cc3OC)n(C)c12`, for which the IC50 in series [3] amounted to 0.014 µM.

As to `CCCN(CCC)c1cccc2nc(Nc3c(C)cc(C)cc3C)sc12`, the viability at 24 h, 30 µM in series [2] was 75%. In series [3], the half-maximal inhibitory concentration (IC50) is 0.077 µM.

In the case of `CCN(CC)c1ccc(C#N)c2nc(Nc3c(C)cc(Cl)cc3OC)n(C)c12`, in series [2], the viability at 24 h, 30 µM was determined as 81%. The IC50 in [3] stood at 0.013 µM.

Turning to `CCN(CC)c1ccc(-c2ccccc2)c2nc(Nc3c(C)cc(Cl)cc3OC)n(C)c12`, in series [2], the viability at 24 h, 30 µM was determined as 92%. For the same molecule, the half-inhibitory concentration (IC50) in series [3] is > 10 µM.

On to `CCCN(CCC)c1ccc(C#N)c2nc(Nc3c(C)cc(Cl)cc3OC)n(C)c12`, for which the viability at 24 h, 30 µM in series [2] came out at 83%. Further, the IC50 in [3] is 0.014 µM.

For `COCCN(CCOC)c1cccc2nc(Nc3c(C)cc(Br)cc3OC)n(C)c12`, the viability at 24 h, 30 µM in series [2] came out at 92%. Besides, in series [3], the IC50 was determined as 0.065 µM.

Consider `CCCN(CCC)c1cccc2nc(Nc3c(C)cc(C)cc3C)oc12`, for which the viability at 24 h, 30 µM in series [2] is 65%. The IC50 in series [3] stood at 0.99 µM.

As to `CCCN(CCC)c1cc(C)nc2c(-c3cnc(N(C)C)cc3C)c(C)nn12`, the values for the inhibition in vivo at 20 mg/kg in series [4], in series [5] and in series [6] were 96%, 95% and 98%, respectively. Moreover, the viability at 24 h, 30 µM in [2] turned out to be 51%.

Consider `CCN(CC)c1cccc2nc(Nc3c(C)cc(Br)cc3OC)n(C)c12`, for which the viability at 24 h, 30 µM in [2] is 93%. Besides, in series [3], the concentration for half-maximal inhibition (IC50) is 0.013 µM.

Turning to `CCN(c1cccc2nc(Nc3c(C)cc(Br)cc3OC)n(C)c12)C(C)C`, in series [2], the viability at 24 h, 30 µM came to 87%. The molecule also came in with an IC50 in series [3] of 0.011 µM.

In the case of `CCCN(CCC)c1cccc2nc(Nc3c(C)cc(C)cc3C)n(-c3ccccc3)c12`, the logD in series [1] came out at 6.31. Further, the viability at 24 h, 30 µM in series [2] was found to be 32%. In series [3], this molecule yielded an IC50 of 2.2 µM.

On to `CCCN(CCC)c1cccc2nc(Nc3c(C)cc(C)cc3C)n(C(C)C)c12`, for which the logD in [1] was found to be 5.9. Further, the viability at 24 h, 30 µM in series [2] worked out at 10%. In [3], this molecule came in with an IC50 of 0.097 µM.

For the molecule `CCCCN(CCCC)c1cccc2nc(Nc3c(C)cc(Br)cc3OC)n(C)c12`, the viability at 24 h, 30 µM in series [2] is 90%. In [3], this molecule displayed an IC50 of 0.014 µM.

Turning to `CCCN(CCC)c1ccc(Cl)c2nc(Nc3c(C)cc(Cl)cc3OC)n(C)c12`, the inhibition in vivo at 60 mg/kg in series [7] worked out at 86%; in series [10] it was 101%; in series [13], 83%. Further, the result in [8] and in [9] was inactive. The amount in solution in series [11] (solubility) came to 0.033 mg/mL (≈ 75.8 µM). Moreover, the outcome in [12] was Active.

Take `CCCN(CCC)c1c(Cl)ccc2nc(Nc3c(C)cc(Cl)cc3OC)n(C)c12`: the viability at 24 h, 30 µM in [2] was 86%. Further, the IC50 in series [3] is > 10 µM.

`CCN(CC)c1ccc(Cl)c2nc(Nc3c(C)cc(Cl)cc3OC)n(C)c12`: in [2], the viability at 24 h, 30 µM turned out to be 76%.

On to `CCN(CC)c1ccc(C)c2nc(Nc3c(C)cc(Cl)cc3OC)n(C)c12`, for which the viability at 24 h, 30 µM in series [2] is 72%. In [3], this molecule displayed a concentration for half-maximal inhibition (IC50) of 0.0076 µM.

For the molecule `CCCN(CCC)c1c(Cl)cc(Cl)c2nc(Nc3c(C)cc(Cl)cc3OC)n(C)c12`, the viability at 24 h, 30 µM in [2] was 72%. Further, the half-maximal inhibitory concentration (IC50) in series [3] was 0.17 µM.

For the molecule `CCCN(CCC)c1cccc2nc(Nc3c(C)cccc3C)n(C)c12`, the viability at 24 h, 30 µM in [2] is 72%. Further, the IC50 in series [3] worked out at 0.14 µM.

In the case of `CCCN(CCC)c1cccc2nc(Nc3ccc(C)cc3C)n(C)c12`, the viability at 24 h, 30 µM in [2] turned out to be 79%. In addition, the IC50 in series [3] was 0.084 µM.
